Measured values: ChEMBL document CHEMBL4251655 (Eur J Med Chem, 2018)

Key:
[1] = Permeability of the compound in RRCK cells; type: ADME, cell-based, Canis lupus familiaris, MDCKII-LE; details: dog, MDCK; read-out: permeability
[2] = molecular target: Tyrosine-protein kinase ABL1 (Homo sapiens) (UniProt P00519); experiment: Inhibition of recombinant human His-tagged ABL1 expressed in baculovirus expression system at 1 uM relative to control
Outline: (§1)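 Forty-kinase selectivity panel; each compound tested at a single 1 µM concentration in the presence of 1 mM ATP; result given as percent inhibition.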

[3] = molecular target: T1, Aurora kinase A (Homo sapiens) (UniProt O14965); experiment: Inhibition of recombinant full length human His-tagged AURKA expressed in baculovirus expression system at 1 uM relative to control; outline: as §1
T1 sequence (whole entry): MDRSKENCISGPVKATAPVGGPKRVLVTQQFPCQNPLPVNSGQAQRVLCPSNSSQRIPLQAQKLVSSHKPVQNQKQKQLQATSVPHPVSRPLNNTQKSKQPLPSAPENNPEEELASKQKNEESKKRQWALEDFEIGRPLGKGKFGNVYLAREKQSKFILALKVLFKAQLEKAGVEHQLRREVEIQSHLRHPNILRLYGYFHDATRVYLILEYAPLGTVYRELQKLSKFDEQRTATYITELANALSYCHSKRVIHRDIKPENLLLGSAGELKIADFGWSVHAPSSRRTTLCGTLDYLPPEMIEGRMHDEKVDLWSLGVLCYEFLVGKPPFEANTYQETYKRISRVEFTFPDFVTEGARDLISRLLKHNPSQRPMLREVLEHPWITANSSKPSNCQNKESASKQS

[4] = molecular target: Calcium/calmodulin-dependent protein kinase type II subunit alpha (Homo sapiens) (UniProt Q9UQM7); experiment: Inhibition of recombinant full length human His-tagged CAMK2A expressed in baculovirus expression system at 1 uM relative to control; outline: as §1
Chain of Calcium/calmodulin-dependent protein kinase type II subunit alpha (Homo sapiens) (Q9UQM7 whole entry): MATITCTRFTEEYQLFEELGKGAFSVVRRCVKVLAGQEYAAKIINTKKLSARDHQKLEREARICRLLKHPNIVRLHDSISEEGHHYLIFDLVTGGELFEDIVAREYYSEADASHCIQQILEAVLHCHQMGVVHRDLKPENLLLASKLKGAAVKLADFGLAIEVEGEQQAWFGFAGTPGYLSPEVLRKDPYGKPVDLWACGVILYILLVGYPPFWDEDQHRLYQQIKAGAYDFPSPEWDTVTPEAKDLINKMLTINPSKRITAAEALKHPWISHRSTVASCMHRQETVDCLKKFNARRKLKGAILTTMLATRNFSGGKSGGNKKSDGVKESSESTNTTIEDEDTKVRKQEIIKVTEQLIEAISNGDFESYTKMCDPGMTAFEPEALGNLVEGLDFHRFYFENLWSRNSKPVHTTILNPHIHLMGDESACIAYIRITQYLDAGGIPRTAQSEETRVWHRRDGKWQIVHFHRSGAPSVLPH

[5] = molecular target: CDK2/Cyclin A2 (Homo sapiens) (UniProt P24941+P20248); experiment: Inhibition of recombinant full length human His-tagged CDK2/Cyclin-A expressed in baculovirus expression system at 1 uM relative to control; outline: as §1
[6] = molecular target: T2, Serine/threonine-protein kinase Chk1 (Homo sapiens) (UniProt O14757); experiment: Inhibition of recombinant full length human His-tagged CHEK1 expressed in baculovirus expression system at 1 uM relative to control; outline: as §1
T2 sequence (whole entry): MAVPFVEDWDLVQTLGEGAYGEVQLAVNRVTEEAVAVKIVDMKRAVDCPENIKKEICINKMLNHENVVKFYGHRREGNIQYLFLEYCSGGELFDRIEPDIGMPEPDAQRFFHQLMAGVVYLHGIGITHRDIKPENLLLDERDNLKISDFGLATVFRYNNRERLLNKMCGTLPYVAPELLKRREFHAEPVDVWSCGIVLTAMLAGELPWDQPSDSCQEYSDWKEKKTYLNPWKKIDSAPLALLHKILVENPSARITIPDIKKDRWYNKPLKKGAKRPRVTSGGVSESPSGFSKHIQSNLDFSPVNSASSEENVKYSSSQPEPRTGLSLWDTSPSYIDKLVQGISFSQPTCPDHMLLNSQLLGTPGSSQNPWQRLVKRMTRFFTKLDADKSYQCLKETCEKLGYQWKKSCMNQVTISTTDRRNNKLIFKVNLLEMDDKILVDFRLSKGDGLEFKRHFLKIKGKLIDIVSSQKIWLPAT

[7] = molecular target: Serine/threonine-protein kinase Chk2 (Homo sapiens) (UniProt O96017); experiment: Inhibition of recombinant full length human His-tagged CHEK2 expressed in baculovirus expression system at 1 uM relative to control; outline: as §1
Chain of Serine/threonine-protein kinase Chk2 (Homo sapiens) (O96017 whole entry): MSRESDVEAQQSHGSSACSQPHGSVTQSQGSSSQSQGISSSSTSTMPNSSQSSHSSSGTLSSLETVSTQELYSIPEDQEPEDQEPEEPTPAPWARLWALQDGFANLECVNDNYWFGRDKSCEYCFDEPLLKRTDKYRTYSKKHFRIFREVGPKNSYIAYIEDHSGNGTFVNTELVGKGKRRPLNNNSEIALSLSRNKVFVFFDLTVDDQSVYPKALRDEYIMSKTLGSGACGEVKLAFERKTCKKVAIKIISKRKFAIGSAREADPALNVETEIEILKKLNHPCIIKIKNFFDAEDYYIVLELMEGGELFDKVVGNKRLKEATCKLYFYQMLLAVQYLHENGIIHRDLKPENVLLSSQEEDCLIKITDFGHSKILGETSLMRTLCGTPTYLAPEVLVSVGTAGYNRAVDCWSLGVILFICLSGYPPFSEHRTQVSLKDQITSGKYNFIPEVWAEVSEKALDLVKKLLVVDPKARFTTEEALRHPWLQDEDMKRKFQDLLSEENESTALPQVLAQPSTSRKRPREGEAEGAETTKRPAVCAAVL

[8] = molecular target: Casein kinase II subunit alpha' (Homo sapiens) (UniProt P19784); experiment: Inhibition of recombinant full length human GST-tagged CSNK2A2 expressed in baculovirus expression system at 1 uM relative to control; outline: as §1
[9] = molecular target: Ephrin type-A receptor 2 (Homo sapiens) (UniProt P29317); experiment: Inhibition of recombinant human GST-tagged EPHA2 cytoplasmic domain expressed in baculovirus expression system at 1 uM relative to control; outline: as §1
Chain of Ephrin type-A receptor 2 (Homo sapiens) (P29317 whole entry, the tested form may be a part): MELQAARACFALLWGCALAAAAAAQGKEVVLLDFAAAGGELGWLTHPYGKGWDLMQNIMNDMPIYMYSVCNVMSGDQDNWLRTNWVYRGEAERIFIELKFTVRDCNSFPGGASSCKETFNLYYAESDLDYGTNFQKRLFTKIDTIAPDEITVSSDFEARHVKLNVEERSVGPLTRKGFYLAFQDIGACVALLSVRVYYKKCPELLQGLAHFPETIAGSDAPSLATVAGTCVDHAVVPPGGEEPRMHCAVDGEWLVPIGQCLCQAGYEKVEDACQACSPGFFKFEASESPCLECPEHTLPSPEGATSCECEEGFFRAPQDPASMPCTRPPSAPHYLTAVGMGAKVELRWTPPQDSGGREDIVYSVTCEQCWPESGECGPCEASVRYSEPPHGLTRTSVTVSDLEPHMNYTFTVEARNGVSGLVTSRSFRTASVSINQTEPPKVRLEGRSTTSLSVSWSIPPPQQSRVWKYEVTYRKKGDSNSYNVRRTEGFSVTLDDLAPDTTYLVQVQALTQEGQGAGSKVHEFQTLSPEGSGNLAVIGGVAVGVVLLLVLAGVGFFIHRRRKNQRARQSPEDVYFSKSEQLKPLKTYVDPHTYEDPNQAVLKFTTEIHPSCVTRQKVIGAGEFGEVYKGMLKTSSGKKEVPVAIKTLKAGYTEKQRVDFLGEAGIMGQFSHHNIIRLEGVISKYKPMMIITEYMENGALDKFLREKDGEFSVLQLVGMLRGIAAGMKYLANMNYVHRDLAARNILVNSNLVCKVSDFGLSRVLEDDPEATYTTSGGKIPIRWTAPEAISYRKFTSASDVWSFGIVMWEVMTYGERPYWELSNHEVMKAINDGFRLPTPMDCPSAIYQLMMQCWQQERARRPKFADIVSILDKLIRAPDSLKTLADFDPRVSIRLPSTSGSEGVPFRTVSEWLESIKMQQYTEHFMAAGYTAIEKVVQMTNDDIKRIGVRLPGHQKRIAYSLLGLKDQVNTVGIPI

[10] = molecular target: Glycogen synthase kinase-3 beta (Homo sapiens) (UniProt P49841); experiment: Inhibition of recombinant human full length His-tagged GSK3beta expressed in baculovirus expression system at 1 uM relative to control; outline: as §1
Chain of Glycogen synthase kinase-3 beta (Homo sapiens) (P49841 whole entry, looked up): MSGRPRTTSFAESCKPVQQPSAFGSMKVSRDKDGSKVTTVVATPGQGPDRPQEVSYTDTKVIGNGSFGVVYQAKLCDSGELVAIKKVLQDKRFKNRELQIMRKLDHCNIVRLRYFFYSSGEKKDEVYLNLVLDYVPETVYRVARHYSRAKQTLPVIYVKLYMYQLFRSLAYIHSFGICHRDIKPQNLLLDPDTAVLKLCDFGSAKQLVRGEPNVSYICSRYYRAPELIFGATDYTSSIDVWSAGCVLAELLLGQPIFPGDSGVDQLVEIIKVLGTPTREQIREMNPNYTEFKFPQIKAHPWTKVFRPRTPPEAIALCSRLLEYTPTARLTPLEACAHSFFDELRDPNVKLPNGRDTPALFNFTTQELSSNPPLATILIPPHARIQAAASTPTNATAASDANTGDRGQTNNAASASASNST

[11] = molecular target: Tyrosine-protein kinase Lck (Homo sapiens) (UniProt P06239); experiment: Inhibition of recombinant human full length His-tagged LCK expressed in baculovirus expression system at 1 uM relative to control; outline: as §1
Chain of Tyrosine-protein kinase Lck (Homo sapiens) (P06239 2-509 limits assumed): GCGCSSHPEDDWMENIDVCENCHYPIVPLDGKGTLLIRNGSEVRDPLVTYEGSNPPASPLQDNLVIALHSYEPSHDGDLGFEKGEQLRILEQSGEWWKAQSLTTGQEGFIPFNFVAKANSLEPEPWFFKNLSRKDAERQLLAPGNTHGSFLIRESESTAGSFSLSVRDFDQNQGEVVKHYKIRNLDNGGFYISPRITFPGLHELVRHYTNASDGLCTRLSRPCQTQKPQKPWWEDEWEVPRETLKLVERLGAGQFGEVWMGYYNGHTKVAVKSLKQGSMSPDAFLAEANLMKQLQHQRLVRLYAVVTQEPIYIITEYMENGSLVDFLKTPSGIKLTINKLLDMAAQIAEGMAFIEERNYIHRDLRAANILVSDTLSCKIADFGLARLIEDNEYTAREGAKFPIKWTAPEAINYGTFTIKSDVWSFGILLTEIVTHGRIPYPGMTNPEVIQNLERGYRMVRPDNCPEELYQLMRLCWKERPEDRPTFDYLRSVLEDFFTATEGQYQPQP

[12] = molecular target: MAP kinase-activated protein kinase 2 (Homo sapiens) (UniProt P49137); experiment: Inhibition of recombinant full length human His-tagged MAPKAPK2 expressed in Escherichia coli at 1 uM relative to control; outline: as §1
[13] = molecular target: Serine/threonine-protein kinase MARK1 (Homo sapiens) (UniProt Q9P0L2); experiment: Inhibition of recombinant human full length GST-tagged MARK1 expressed in baculovirus expression system at 1 uM relative to control; outline: as §1
Chain of Serine/threonine-protein kinase MARK1 (Homo sapiens) (Q9P0L2 whole entry, looked up): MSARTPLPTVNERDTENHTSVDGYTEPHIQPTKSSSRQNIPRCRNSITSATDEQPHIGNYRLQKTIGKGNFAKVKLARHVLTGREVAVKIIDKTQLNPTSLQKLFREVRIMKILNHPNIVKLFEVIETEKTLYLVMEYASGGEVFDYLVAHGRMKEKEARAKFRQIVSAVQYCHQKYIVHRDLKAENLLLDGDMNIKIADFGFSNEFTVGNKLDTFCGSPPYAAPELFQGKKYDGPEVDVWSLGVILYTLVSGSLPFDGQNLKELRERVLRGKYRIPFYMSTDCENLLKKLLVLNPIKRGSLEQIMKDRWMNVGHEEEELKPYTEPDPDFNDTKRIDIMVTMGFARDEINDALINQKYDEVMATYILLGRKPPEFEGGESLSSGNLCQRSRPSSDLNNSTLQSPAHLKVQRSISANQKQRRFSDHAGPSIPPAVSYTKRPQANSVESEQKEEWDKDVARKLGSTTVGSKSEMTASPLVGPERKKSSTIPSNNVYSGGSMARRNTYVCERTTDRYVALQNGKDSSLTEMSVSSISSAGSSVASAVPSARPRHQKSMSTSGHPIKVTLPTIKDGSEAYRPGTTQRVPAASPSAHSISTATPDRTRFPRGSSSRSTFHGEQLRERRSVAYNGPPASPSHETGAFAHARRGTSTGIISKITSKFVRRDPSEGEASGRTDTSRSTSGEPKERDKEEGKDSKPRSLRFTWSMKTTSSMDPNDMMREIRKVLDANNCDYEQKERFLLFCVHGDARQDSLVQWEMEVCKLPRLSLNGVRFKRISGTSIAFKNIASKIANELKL

[14] = molecular target: Myosin light chain kinase 2, skeletal/cardiac muscle (Homo sapiens) (UniProt Q9H1R3); experiment: Inhibition of recombinant human full length GST-tagged MYLK2 expressed in baculovirus expression system at 1 uM relative to control; outline: as §1
Chain of Myosin light chain kinase 2, skeletal/cardiac muscle (Homo sapiens) (Q9H1R3 whole entry, the tested form may be a part): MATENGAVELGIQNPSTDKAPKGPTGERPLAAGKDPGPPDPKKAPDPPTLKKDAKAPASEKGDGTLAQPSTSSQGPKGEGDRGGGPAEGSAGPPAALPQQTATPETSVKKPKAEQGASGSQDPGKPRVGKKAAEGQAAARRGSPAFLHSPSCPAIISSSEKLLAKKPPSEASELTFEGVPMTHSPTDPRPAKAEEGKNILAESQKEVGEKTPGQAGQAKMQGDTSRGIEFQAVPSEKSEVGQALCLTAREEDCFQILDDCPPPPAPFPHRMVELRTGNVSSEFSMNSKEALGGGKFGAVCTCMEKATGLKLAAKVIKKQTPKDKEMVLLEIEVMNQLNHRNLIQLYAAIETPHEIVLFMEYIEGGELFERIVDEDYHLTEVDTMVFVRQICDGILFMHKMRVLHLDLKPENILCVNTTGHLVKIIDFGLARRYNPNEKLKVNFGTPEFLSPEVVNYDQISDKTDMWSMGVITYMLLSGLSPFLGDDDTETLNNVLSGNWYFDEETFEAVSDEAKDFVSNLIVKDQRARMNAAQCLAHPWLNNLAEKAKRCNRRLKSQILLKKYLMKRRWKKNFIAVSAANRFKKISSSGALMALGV

[15] = molecular target: High affinity nerve growth factor receptor (Homo sapiens) (UniProt P04629); experiment: Inhibition of recombinant human His-tagged NTRK1 (526 to 838 residues) expressed in baculovirus expression system at 1 uM relative to control; outline: as §1
[16] = molecular target: Protein kinase C beta type (Homo sapiens) (UniProt P05771); experiment: Inhibition of recombinant human full length GST-tagged PRKCB2 expressed in insect cells at 1 uM relative to control; outline: as §1
Chain of Protein kinase C beta type (Homo sapiens) (P05771 2-671 limits assumed): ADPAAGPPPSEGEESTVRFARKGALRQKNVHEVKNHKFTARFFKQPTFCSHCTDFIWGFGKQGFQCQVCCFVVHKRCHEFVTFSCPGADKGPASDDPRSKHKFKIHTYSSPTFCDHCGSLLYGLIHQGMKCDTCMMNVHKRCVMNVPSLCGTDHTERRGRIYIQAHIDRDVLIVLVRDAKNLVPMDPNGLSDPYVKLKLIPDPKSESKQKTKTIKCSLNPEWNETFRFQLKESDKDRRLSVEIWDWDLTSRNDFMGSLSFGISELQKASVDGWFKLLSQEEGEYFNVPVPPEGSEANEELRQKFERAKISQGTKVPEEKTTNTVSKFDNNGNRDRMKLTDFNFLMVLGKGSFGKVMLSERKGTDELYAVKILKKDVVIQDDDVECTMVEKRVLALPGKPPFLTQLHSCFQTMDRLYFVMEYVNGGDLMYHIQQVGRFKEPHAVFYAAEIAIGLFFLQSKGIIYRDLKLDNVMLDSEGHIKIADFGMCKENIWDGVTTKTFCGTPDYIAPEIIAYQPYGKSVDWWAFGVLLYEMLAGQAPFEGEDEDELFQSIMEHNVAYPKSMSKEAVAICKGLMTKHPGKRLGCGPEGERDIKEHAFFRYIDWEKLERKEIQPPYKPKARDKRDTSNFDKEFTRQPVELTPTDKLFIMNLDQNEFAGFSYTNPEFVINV

SMILES | Papp [1] | inhibition [2] | inhibition [3] | inhibition [4] | inhibition [5] | inhibition [6] | inhibition [7] | inhibition [8] | inhibition [9] | inhibition [10] | inhibition [11] | inhibition [12] | inhibition [13] | inhibition [14] | inhibition [15] | inhibition [16]
COc1cc(C)c(S(C)(=O)=O)cc1C(=O)Nc1cccc(-c2nncn2C(C)C)n1 | 72 nm/s | -6% | -1% | 3% | 2% | 2% | 76% | 3% | 0% | 3% | -6% | -1% | -1% | 3% | -3% | 12%
COc1cc(C)c(S(N)(=O)=O)cc1C(=O)Nc1cccc(-c2nncn2C(C)C)n1 | 23 nm/s | 4% | 5% | 13% | 5% | 8% | 87% | 6% | -1% | 6% | 11% | 7% | -1% | 7% | -1% | 9%
COc1ccc(S(N)(=O)=O)cc1C(=O)Nc1cccc(-c2nncn2C(C)C)n1 | 20 to 20.4 nm/s | -3% | -4% | 12% | 5% | -4% | 73% | -1% | 0% | 0% | 8% | 13% | 0% | 1% | 20% | 12%
COc1ccc(S(C)(=O)=O)cc1C(=O)Nc1cccc(-c2nncn2C(C)C)n1 | 79 nm/s | -4% | 11% | -3% | 4% | 1% | 48% | 5% | 0% | -1% | 4% | 6% | 3% | 0% | 12% | 5%

Continued, values first:

Papp [1] | inhibition [2] | inhibition [3] | inhibition [4] | inhibition [5] | inhibition [6] | inhibition [7] | inhibition [8] | inhibition [9] | inhibition [10] | inhibition [11] | inhibition [12] | inhibition [13] | inhibition [14] | inhibition [15] | inhibition [16] | SMILES
35 nm/s | 16% | 2% | 6% | 57% | 17% | 76% | 1% | 1% | 7% | 4% | 0% | 5% | 0% | 5% | 3% | COc1cc(C)c(C(N)=O)cc1C(=O)Nc1cccc(-c2nncn2C(C)C)n1
35 nm/s | 16% | 3% | 6% | 33% | 34% | 45% | 0% | -1% | 0% | 13% | 10% | 0% | 7% | 12% | 9% | COc1ccc(C(N)=O)cc1C(=O)Nc1cccc(-c2nncn2C(C)C)n1
